Measured values from ChEMBL document CHEMBL4304745, “On the Process of Discovering Leads That Target the Heparin-Binding Site of Neutrophil Elastase in the Sputum of Cystic Fibrosis Patients” (J Med Chem, 2019).
Blank lines part the entries; values can stand above or below the molecule they belong to. Activity calls are given as the source filed them. The rule behind the calls is not given here.

Key:
Neutrophil elastase = biological target: T1, Neutrophil elastase (Homo sapiens, UniProt P08246); experiment: Inhibition of human neutrophil elastase using S1384 as substrate preincubated for 5 mins followed by substrate addition
T1 sequence (P08246 whole entry): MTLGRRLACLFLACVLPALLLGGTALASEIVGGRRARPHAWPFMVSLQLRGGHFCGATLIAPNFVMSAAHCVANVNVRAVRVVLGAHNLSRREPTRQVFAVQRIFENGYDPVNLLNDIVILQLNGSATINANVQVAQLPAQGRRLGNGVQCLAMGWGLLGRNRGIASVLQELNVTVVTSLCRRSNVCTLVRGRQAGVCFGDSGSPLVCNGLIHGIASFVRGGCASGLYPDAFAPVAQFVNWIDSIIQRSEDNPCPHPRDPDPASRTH

Plasma [1] = experiment: Anticoagulant activity in human plasma assessed as effect on prothrombin time at 855 uM measured after 5 mins; format: ADME, cell-free
Method in brief: (§1)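 APTT and PT recorded in human plasma with compound present at concentrations up to 855 µM. The read-out is the change in clotting time relative to untreated plasma.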

Cathepsin G = biological target: T2, Cathepsin G (Homo sapiens, UniProt P08311); experiment: Inhibition of human leukocyte cathepsin G using S7388 as substrate preincubated for 5 mins followed by substrate addition
T2 sequence (P08311 whole entry): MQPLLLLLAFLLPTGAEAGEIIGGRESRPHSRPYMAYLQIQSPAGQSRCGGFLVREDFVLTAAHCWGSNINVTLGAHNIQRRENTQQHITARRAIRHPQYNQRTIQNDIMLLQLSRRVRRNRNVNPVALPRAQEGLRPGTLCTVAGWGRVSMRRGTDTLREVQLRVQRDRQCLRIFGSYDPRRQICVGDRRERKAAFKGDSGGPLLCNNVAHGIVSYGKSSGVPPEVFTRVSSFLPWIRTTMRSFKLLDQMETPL

Coagulation factor X = Coagulation factor X (Homo sapiens, UniProt P00742); experiment: Inhibition of factor 10a (unknown origin) using spectrozyme as substrate preincubated for 5 mins followed by substrate addition
[2] = biological target: T3, Neutrophil elastase (Homo sapiens) (UniProt P08246); experiment: Inhibition of neutrophil elastase in cystic fibrosis patient-derived sputum 2 mM using S1384 as substrate measured after 2 hrs; format: tissue-based
T3 sequence (whole entry): T1 sequence (P08246 whole entry)

Homo sapiens [3] = species on record: Homo sapiens; experiment: Selectivity ratio of IC50 for plasmin (unknown origin) to IC50 for human neutrophil elastase
Homo sapiens [4] = species on record: Homo sapiens; experiment: Selectivity ratio of IC50 for thrombin (unknown origin) to IC50 for human neutrophil elastase
Plasma [5] = experiment: Anticoagulant activity in human plasma assessed as effect on activated partial thromboplastin time at 855 uM measured after 5 mins; format: ADME, cell-free; method in brief: as §1
[6] = Solubility of the compound in water; format: physicochemical
[7] = biological target: T3, Neutrophil elastase (Homo sapiens); experiment: Inhibition of neutrophil elastase in cystic fibrosis patient-derived sputum at 2 mM using S1384 as substrate measured after 2 hrs in presence of DNAse1 and 150 mM NaCl; format: tissue-based
Method in brief: (§2)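 Sputum from cystic fibrosis patients is cleared of insoluble debris by centrifugation and treated with DNase. HNE activity is then read by chromogenic substrate hydrolysis across increasing compound concentrations, up to about 2 mM.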

[8] = biological target: T3, Neutrophil elastase (Homo sapiens); experiment: Inhibition of neutrophil elastase in cystic fibrosis patient-derived sputum using S1384 as substrate measured after 2 hrs in presence of DNAse1 and 150 mM NaCl; format: tissue-based; method in brief: as §2
[9] = biological target: T3, Neutrophil elastase (Homo sapiens); experiment: Inhibition of neutrophil elastase in cystic fibrosis patient-derived sputum up to 250 using S1384 as substrate measured after 2 hrs in presence of DNAse1 and 150 mM NaCl; format: tissue-based
Plasminogen = Plasminogen (Homo sapiens, UniProt P00747); experiment: Inhibition of plasmin (unknown origin) using spectrozyme as substrate preincubated for 5 mins followed by substrate addition
[10] = biological target: T3, Neutrophil elastase (Homo sapiens); experiment: Inhibition of neutrophil elastase in cystic fibrosis patient-derived sputum at 2 mM using S1384 as substrate measured after 2 hrs in presence of DNAse1 and 400 mM NaCl; format: tissue-based; method in brief: as §2
Myeloblastin = biological target: T4, Myeloblastin (Homo sapiens, UniProt P24158); experiment: Inhibition of human neutrophil proteinase 3 using M4765 as substrate preincubated for 5 mins followed by substrate addition
T4 sequence (P24158 whole entry): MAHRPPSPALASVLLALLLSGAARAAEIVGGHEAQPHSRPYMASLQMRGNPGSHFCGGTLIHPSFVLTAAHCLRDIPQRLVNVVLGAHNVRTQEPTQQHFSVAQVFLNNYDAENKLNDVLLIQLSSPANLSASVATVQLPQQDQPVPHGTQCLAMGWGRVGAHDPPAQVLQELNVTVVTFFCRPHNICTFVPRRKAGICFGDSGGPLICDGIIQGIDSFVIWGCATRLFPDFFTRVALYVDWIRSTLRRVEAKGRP

Homo sapiens [11] = species on record: Homo sapiens; experiment: Selectivity ratio of IC50 for factor 10a (unknown origin) to IC50 for human neutrophil elastase
Prothrombin = Prothrombin (Homo sapiens, UniProt P00734); experiment: Inhibition of thrombin (unknown origin) using spectrozyme as substrate preincubated for 5 mins followed by substrate addition
Coagulation factor XI = Coagulation factor XI (Homo sapiens, UniProt P03951); experiment: Inhibition of factor 11a (unknown origin) using S-2366 as substrate preincubated for 5 mins followed by substrate addition
[12] = biological target: T3, Neutrophil elastase (Homo sapiens); experiment: Inhibition of human neutrophil elastase assessed as reduction in elastin-congo red hydrolysis preincubated for 30 mins followed by elastin-congo red addition measured after 48 hrs
Method in brief: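 Elastin-congo red hydrolysis by HNE at pH 8. Congo red released by elastin degradation is quantified by absorbance at 497 nm. Run in triplicate; error bars are one standard deviation.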

[13] = biological target: T3, Neutrophil elastase (Homo sapiens); experiment: Mixed type inhibition of human neutrophil elastase assessed as increase in Km for substrate at 1000 uM using varying levels of S1384 as substrate by Michaelis-Menten plot analysis relative to control
Homo sapiens [14] = species on record: Homo sapiens; experiment: Selectivity ratio of IC50 for factor 11 (unknown origin) to IC50 for human neutrophil elastase
[15] = biological target: T3, Neutrophil elastase (Homo sapiens); experiment: Mixed type inhibition of human neutrophil elastase assessed as decrease in Vmax for substrate at 1000 uM using varying levels of S1384 as substrate by Michaelis-Menten plot analysis relative to control
Plasma [16] = experiment: Anticoagulant activity in human plasma assessed as concentration required to double the activated partial thromboplastin time measured after 5 mins; format: ADME, cell-free
Method in brief: (§3)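 Clotting times (APTT and PT) measured in human plasma over a range of compound concentrations. The value is the concentration needed to double each clotting time.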

Plasma [17] = experiment: Anticoagulant activity in human plasma assessed as concentration required to double the prothrombin time measured after 5 mins; format: ADME, cell-free; method in brief: as §3
[18] = compound: O=c1cc(-c2ccc(OS(=O)(=O)O)cc2)oc2cc(OS(=O)(=O)O)cc(OCc3cccc(COc4cc(OS(=O)(=O)O)cc5oc(-c6ccc(OS(=O)(=O)O)cc6)cc(=O)c45)n3)c12; experiment: Mixed type inhibition of human neutrophil elastase assessed as Km for substrate at 1000 uM using varying levels of S1384 as substrate by Michaelis-Menten plot analysis (reference value: 650 +/- 24 uM)
[19] = compound: O=c1cc(-c2ccc(OS(=O)(=O)O)cc2)oc2cc(OS(=O)(=O)O)cc(OCc3cccc(COc4cc(OS(=O)(=O)O)cc5oc(-c6ccc(OS(=O)(=O)O)cc6)cc(=O)c45)n3)c12; experiment: Mixed type inhibition of human neutrophil elastase assessed as Vmax for substrate at 250 uM using varying levels of S1384 as substrate by Michaelis-Menten plot analysis (reference value: 40.1 +/- 0.5 mAU/min)
[20] = compound: O=c1cc(-c2ccc(OS(=O)(=O)O)cc2)oc2cc(OS(=O)(=O)O)cc(OCc3cccc(COc4cc(OS(=O)(=O)O)cc5oc(-c6ccc(OS(=O)(=O)O)cc6)cc(=O)c45)n3)c12; experiment: Mixed type inhibition of human neutrophil elastase assessed as Vmax for substrate at 750 uM using varying levels of S1384 as substrate by Michaelis-Menten plot analysis (reference value: 40.1 +/- 0.5 mAU/min)
[21] = compound: O=c1cc(-c2ccc(OS(=O)(=O)O)cc2)oc2cc(OS(=O)(=O)O)cc(OCc3cccc(COc4cc(OS(=O)(=O)O)cc5oc(-c6ccc(OS(=O)(=O)O)cc6)cc(=O)c45)n3)c12; experiment: Mixed type inhibition of human neutrophil elastase assessed as Km for substrate at 250 uM using varying levels of S1384 as substrate by Michaelis-Menten plot analysis (reference value: 650 +/- 24 uM)
[22] = compound: O=c1cc(-c2ccc(OS(=O)(=O)O)cc2)oc2cc(OS(=O)(=O)O)cc(OCc3cccc(COc4cc(OS(=O)(=O)O)cc5oc(-c6ccc(OS(=O)(=O)O)cc6)cc(=O)c45)n3)c12; experiment: Mixed type inhibition of human neutrophil elastase assessed as Vmax for substrate at 500 uM using varying levels of S1384 as substrate by Michaelis-Menten plot analysis (reference value: 40.1 +/- 0.5 mAU/min)
[23] = compound: O=c1cc(-c2ccc(OS(=O)(=O)O)cc2)oc2cc(OS(=O)(=O)O)cc(OCc3cccc(COc4cc(OS(=O)(=O)O)cc5oc(-c6ccc(OS(=O)(=O)O)cc6)cc(=O)c45)n3)c12; experiment: Mixed type inhibition of human neutrophil elastase assessed as Km for substrate at 500 uM using varying levels of S1384 as substrate by Michaelis-Menten plot analysis (reference value: 650 +/- 24 uM)
[24] = compound: O=c1cc(-c2ccc(OS(=O)(=O)O)cc2)oc2cc(OS(=O)(=O)O)cc(OCc3cccc(COc4cc(OS(=O)(=O)O)cc5oc(-c6ccc(OS(=O)(=O)O)cc6)cc(=O)c45)n3)c12; experiment: Mixed type inhibition of human neutrophil elastase assessed as Km for substrate at 750 uM using varying levels of S1384 as substrate by Michaelis-Menten plot analysis (reference value: 650 +/- 24 uM)
[25] = compound: O=c1cc(-c2ccc(OS(=O)(=O)O)cc2)oc2cc(OS(=O)(=O)O)cc(OCc3cccc(COc4cc(OS(=O)(=O)O)cc5oc(-c6ccc(OS(=O)(=O)O)cc6)cc(=O)c45)n3)c12; experiment: Mixed type inhibition of human neutrophil elastase assessed as Vmax for substrate at 1000 uM using varying levels of S1384 as substrate by Michaelis-Menten plot analysis (reference value: 40.1 +/- 0.5 mAU/min)

Chain of Coagulation factor X (P00742 41-179 limits assumed): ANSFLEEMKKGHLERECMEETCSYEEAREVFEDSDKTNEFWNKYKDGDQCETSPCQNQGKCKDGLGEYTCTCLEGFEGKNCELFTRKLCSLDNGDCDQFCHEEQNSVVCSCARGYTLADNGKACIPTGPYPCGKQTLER
Chain of Coagulation factor X (P00742 235-488 limits assumed): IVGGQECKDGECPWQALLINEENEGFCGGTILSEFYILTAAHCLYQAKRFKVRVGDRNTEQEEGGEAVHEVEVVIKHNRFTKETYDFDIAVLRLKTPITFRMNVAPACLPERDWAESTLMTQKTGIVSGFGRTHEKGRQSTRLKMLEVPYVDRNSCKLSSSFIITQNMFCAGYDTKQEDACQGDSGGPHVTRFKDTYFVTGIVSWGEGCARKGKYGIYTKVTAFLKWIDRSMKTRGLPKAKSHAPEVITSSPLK
Chain of Coagulation factor XI (P03951 19-387 limits assumed): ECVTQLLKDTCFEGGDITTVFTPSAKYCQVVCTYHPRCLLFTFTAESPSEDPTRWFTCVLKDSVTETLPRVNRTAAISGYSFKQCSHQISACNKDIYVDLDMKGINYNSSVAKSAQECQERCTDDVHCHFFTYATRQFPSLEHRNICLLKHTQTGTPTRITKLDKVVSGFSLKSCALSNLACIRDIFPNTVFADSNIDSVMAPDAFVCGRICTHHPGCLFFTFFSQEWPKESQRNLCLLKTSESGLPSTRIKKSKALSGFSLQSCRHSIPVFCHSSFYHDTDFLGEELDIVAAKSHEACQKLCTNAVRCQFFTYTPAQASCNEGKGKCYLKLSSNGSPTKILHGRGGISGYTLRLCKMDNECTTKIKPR
Chain of Coagulation factor XI (P03951 388-625 limits assumed): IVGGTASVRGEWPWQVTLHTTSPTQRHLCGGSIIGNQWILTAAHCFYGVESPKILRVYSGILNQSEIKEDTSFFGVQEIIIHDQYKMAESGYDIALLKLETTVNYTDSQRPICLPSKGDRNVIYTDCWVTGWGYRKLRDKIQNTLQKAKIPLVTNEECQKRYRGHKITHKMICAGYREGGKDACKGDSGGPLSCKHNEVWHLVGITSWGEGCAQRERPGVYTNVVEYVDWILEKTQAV
Chain of Plasminogen (P00747 97-580 limits assumed): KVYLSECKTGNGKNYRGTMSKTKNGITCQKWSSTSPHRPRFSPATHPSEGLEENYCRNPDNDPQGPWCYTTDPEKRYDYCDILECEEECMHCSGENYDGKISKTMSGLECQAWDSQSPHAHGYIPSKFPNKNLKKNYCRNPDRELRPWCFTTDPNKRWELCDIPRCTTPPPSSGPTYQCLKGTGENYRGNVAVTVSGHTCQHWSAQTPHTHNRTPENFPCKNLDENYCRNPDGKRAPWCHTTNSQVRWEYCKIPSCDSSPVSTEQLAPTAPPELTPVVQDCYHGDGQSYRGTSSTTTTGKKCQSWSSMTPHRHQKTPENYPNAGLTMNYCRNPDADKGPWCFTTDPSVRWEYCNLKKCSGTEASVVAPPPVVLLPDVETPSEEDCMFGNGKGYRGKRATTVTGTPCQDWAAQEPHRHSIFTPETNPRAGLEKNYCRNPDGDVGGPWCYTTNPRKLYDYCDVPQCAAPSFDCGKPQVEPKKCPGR
Chain of Plasminogen (P00747 581-810 limits assumed): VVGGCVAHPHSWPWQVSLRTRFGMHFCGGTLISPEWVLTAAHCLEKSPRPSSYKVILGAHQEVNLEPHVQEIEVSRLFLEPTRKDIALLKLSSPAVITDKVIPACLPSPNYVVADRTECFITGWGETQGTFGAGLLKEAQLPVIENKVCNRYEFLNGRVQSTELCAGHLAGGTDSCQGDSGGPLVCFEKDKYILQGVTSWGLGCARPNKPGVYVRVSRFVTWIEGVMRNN

Molecule: O=c1cc(-c2ccc(OS(=O)(=O)O)cc2)oc2cc(OS(=O)(=O)O)cc(OCc3cccc(COc4cc(OS(=O)(=O)O)cc5oc(-c6ccc(OS(=O)(=O)O)cc6)cc(=O)c45)c3)c12
IC50 (Neutrophil elastase): 157000 nM

Molecule: O=c1cc(-c2ccc(OS(=O)(=O)[O-])cc2)oc2cc(OS(=O)(=O)[O-])cc(OCc3cccc(COc4cc(OS(=O)(=O)[O-])cc5oc(-c6ccc(OS(=O)(=O)[O-])cc6)cc(=O)c45)n3)c12.[Na+].[Na+].[Na+].[Na+]
Activity (Plasma [1]): Non-Toxic
IC50 (Cathepsin G): 1100 nM
inhibition (INH) (Coagulation factor X): Active
inhibition [2]: inactive
Ratio IC50 (Homo sapiens [3]): > 50
Ratio IC50 (Homo sapiens [4]): > 50
Activity (Plasma [5]): Non-Toxic
solubility [6]: > 10000 µg/mL
inhibition [7]: 100%
inhibition [8]: Dose-dependent effect
inhibition [9]: inactive
inhibition (INH) (Plasminogen): Active
inhibition [10]: Active
IC50 (Neutrophil elastase): 690 nM
IC50 (Myeloblastin): 54000 nM
Ratio IC50 (Homo sapiens [11]): > 50
inhibition (INH) (Prothrombin): Active
inhibition (INH) (Coagulation factor XI): Active
inhibition [12]: Active
fold change (FC) [13]: 3
Ratio IC50 (Homo sapiens [14]): 28
fold change (FC) [15]: 2.5

Molecule: O=c1c(OS(=O)(=O)O)c(-c2ccc(OS(=O)(=O)O)c(OS(=O)(=O)O)c2)oc2cc(OS(=O)(=O)O)cc(OCc3ccc(COc4cc(OS(=O)(=O)O)cc5oc(-c6ccc(OS(=O)(=O)O)c(OS(=O)(=O)O)c6)c(OS(=O)(=O)O)c(=O)c45)cc3)c12
IC50 (Neutrophil elastase): 230 nM

B1: Neutrophil elastase (Homo sapiens), P08246 (protein)
chain: T1 sequence (P08246 whole entry)
Km [18]: 1670 µM
Vmax [19]: 38.6 mAU/min
Vmax [20]: 19 mAU/min
Km [21]: 908 µM
Vmax [22]: 30.3 mAU/min
Km [23]: 788 µM
Km [24]: 1220 µM
Vmax [25]: 15.3 mAU/min

Continued, values first:

2aPTT (Plasma [16]): 49 µM
2PT (Plasma [17]): 152 µM
IC50 (Neutrophil elastase): 40 nM
inhibition [12]: Active
Molecule: O=C(OC[C@H]1O[C@@H](OC(=O)c2cc(OS(=O)(=O)[O-])c(O)c(OS(=O)(=O)[O-])c2)[C@H](OC(=O)c2cc(OS(=O)(=O)[O-])c(O)c(OS(=O)(=O)[O-])c2)[C@@H](OC(=O)c2cc(OS(=O)(=O)[O-])c(O)c(OS(=O)(=O)[O-])c2)[C@@H]1OC(=O)c1cc(OS(=O)(=O)[O-])c(O)c(OS(=O)(=O)[O-])c1)c1cc(OS(=O)(=O)[O-])c(O)c(OS(=O)(=O)[O-])c1.[Na+].[Na+].[Na+].[Na+].[Na+].[Na+].[Na+].[Na+].[Na+].[Na+] [sulfated pentagalloylglucoside]

IC50 (Neutrophil elastase): 140 nM
Molecule: O=c1c(OS(=O)(=O)O)c(-c2ccc(OS(=O)(=O)O)c(OS(=O)(=O)O)c2)oc2cc(OS(=O)(=O)O)cc(OCCOc3cc(-c4oc5cc(OS(=O)(=O)O)cc(OCCOc6cc(OS(=O)(=O)O)cc7oc(-c8ccc(OS(=O)(=O)O)c(OS(=O)(=O)O)c8)c(OS(=O)(=O)O)c(=O)c67)c5c(=O)c4OS(=O)(=O)O)ccc3OS(=O)(=O)O)c12
